# Results as given in ChEMBL document CHEMBL4431342, “Coumarin derivatives as potential inhibitors of acetylcholinesterase: Synthesis, molecular docking and biological studies” (Bioorg Med Chem, 2016).
# Active and inactive are the calls of the source. The calls are words filed in the database; no cut-off is given here.
# Molecular target: T1, Acetylcholinesterase (Mus musculus, UniProt P21836)
# T1 sequence (P21836 whole entry): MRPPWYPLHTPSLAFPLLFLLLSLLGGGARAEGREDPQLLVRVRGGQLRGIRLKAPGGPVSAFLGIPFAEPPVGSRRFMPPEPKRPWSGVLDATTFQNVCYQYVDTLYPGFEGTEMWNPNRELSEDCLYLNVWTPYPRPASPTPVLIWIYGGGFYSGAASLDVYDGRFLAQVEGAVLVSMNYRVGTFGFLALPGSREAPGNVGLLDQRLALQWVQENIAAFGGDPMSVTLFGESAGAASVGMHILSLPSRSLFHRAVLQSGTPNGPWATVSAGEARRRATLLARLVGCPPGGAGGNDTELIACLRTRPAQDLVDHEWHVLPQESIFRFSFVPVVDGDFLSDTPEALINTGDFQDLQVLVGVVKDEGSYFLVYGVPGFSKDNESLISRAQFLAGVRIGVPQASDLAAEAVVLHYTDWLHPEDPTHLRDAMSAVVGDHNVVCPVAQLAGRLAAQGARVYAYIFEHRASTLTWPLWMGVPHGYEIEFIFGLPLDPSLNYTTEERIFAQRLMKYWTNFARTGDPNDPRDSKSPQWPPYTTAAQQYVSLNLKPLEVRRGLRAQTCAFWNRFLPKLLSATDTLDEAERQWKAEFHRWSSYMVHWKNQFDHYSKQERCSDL
# Assay: biochemical
# Assay type: tissue-based, LACA, Brain
row,Compound,IC50
1,O=C(NCCc1ccccc1)Oc1cc(=O)oc2ccccc12,83.4 µM
2,O=c1cc(OCCCCN2CCN(c3ccccc3F)CC2)c2ccccc2o1,29.7 µM
3,O=c1cc(OCCCCN2CCN(c3ccccn3)CC2)c2ccccc2o1,37.5 µM
4,O=c1cc(OCCCN2CCN(c3ncccn3)CC2)c2ccccc2o1,21.6 µM
5,O=c1cc(OCCCN2CCN(c3ccccc3F)CC2)c2ccccc2o1,5.2 µM
6,O=c1cc(OCCCCN2CCN(c3ccccc3)CC2)c2ccccc2o1,14.9 µM
7,O=c1cc(OCCCN2CCN(c3ccccn3)CC2)c2ccccc2o1,16.1 µM
8,COc1ccc(CCNCCCOc2cc(=O)oc3ccccc23)cc1OC,47.1 µM
9,O=c1cc(OCCCN2CCN(c3ccc(F)cc3)CC2)c2ccccc2o1,9.5 µM
10,O=c1cc(OCCCCN2CCN(c3ncccn3)CC2)c2ccccc2o1,34.8 µM
11,O=c1cc(OCCCNCCc2ccccc2)c2ccccc2o1,66.9 µM
12,O=c1cc(OCCCN2CCC(Cc3ccccc3)CC2)c2ccccc2o1,11.4 µM
13,O=C(Oc1cc(=O)oc2ccccc12)N1CCN(c2ccccc2)CC1,74.8 µM
14,O=c1cc(OCCCN2CCN(c3ccccc3)CC2)c2ccccc2o1,2.42 µM

# System: Mus musculus
# Assay: Antiamnesic activity in Albino LACA mouse assessed as decrease in scopolamine-induced increase in escape latency time administered intraperitoneally 5 mins post scopolamine challenge for 35 mins by Morris water maze test
# Assay type: functional, organism-based
# How it was run: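 Mice of either sex, 25-35 g, housed in groups of five. […] Water maze: water 30 cm deep at 28 ± 2 °C, 5 days, 90 s maximum per trial, then a 90 s probe trial. Read-out is escape latency; n = 5, mean ± SEM.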
row,Compound,Activity
1,O=C(NCCc1ccccc1)Oc1cc(=O)oc2ccccc12,Active
2,O=c1cc(OCCCCN2CCN(c3ccccc3F)CC2)c2ccccc2o1,Active
3,O=c1cc(OCCCCN2CCN(c3ccccn3)CC2)c2ccccc2o1,Active
4,O=c1cc(OCCCN2CCN(c3ncccn3)CC2)c2ccccc2o1,Active
5,O=c1cc(OCCCN2CCN(c3ccccc3F)CC2)c2ccccc2o1,Active
6,O=c1cc(OCCCCN2CCN(c3ccccc3)CC2)c2ccccc2o1,Active
7,O=c1cc(OCCCN2CCN(c3ccccn3)CC2)c2ccccc2o1,Active
8,COc1ccc(CCNCCCOc2cc(=O)oc3ccccc23)cc1OC,Active
9,O=c1cc(OCCCN2CCN(c3ccc(F)cc3)CC2)c2ccccc2o1,Active
10,O=c1cc(OCCCCN2CCN(c3ncccn3)CC2)c2ccccc2o1,Active
11,O=c1cc(OCCCNCCc2ccccc2)c2ccccc2o1,Active
12,O=c1cc(OCCCN2CCC(Cc3ccccc3)CC2)c2ccccc2o1,Active
13,O=C(Oc1cc(=O)oc2ccccc12)N1CCN(c2ccccc2)CC1,Active
14,O=c1cc(OCCCN2CCN(c3ccccc3)CC2)c2ccccc2o1,Active

# System: Mus musculus
# Assay: Antiamnesic activity in Albino LACA mouse assessed as scopolamine-induced increase in escape latency time administered intraperitoneally 5 mins post scopolamine challenge for 35 mins by Morris water maze test (reference value: 49.35 +/- 2.21 secs)
# Assay type: functional
# How it was run: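 LACA albino mice, 25-35 g, either sex, housed five per group. Scopolamine 0.5 mg/kg i.p. or saline given 35 min before training, then vehicle (0.25% CMC suspension) or compound 1 mg/kg i.p. 5 min later. Water maze at 30 cm depth, 28 ± 2 °C, training over 5 days, 90 s maximum per trial, probe trial 90 s. Escape latency recorded, mean of 5 mice.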
row,Compound,Time
1,O=c1cc(OCCCN2CCN(c3ncccn3)CC2)c2ccccc2o1,13.98 s
2,O=c1cc(OCCCN2CCN(c3ccccc3F)CC2)c2ccccc2o1,11.8 s
3,O=c1cc(OCCCN2CCN(c3ccccc3)CC2)c2ccccc2o1,8.05 s
